According to ChEMBL document CHEMBL1687851, “Dolabellanes with antibacterial activity from the brown alga Dilophus spiralis” (2011):
Values after ≈ are worked out from the molar mass of the structure shown.

Experiments:
[1] = test system: Staphylococcus aureus; experiment: Antibacterial activity against 5 x 10^5 CFU/ml Staphylococcus aureus ATCC 25923 after 18 hrs by MTT assay; conditions: ATCC 25923, 18 h
[2] = test system: Staphylococcus aureus; experiment: Antibacterial activity against 5 x 10^5 CFU/ml multi-drug-resistant Staphylococcus aureus XU212 expressing TetK tetracycline efflux protein after 18 hrs by MTT assay; format: functional; conditions: XU212, 18 h
Summary of the method: (§1)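 Strains grown on nutrient agar 24 h at 37 °C; inoculum adjusted to 0.5 McFarland in normal saline. Compounds dissolved in DMSO, diluted in Mueller-Hinton broth to a 512 μg/mL starting concentration, then two-fold serially diluted in MHB supplemented with Mg2+ (10 mg/L) and Ca2+ (20 mg/L). Incubated 18 h at 37 °C; MIC read as lowest concentration with no visible growth, confirmed by MTT (20 min, 37 °C). Triplicates.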

[3] = test system: Staphylococcus aureus; experiment: Antibacterial activity against 5 x 10^5 CFU/ml epidemic methicillin-resistant Staphylococcus aureus EMRSA-15 after 18 hrs by MTT assay; format: functional; conditions: EMRSA-15, 18 h
Summary of the method: as §1

[4] = test system: Staphylococcus aureus; experiment: Antibacterial activity against 5 x 10^5 CFU/ml multi-drug-resistant Staphylococcus aureus SA1199B expressing NorA quinolone efflux protein after 18 hrs by MTT assay; format: functional
Summary of the method: as §1

[5] = test system: Staphylococcus aureus; experiment: Antibacterial activity against 5 x 10^5 CFU/ml macrolide-resistant Staphylococcus aureus RN4220 expressing MsrA macrolide efflux protein after 18 hrs by MTT assay; format: functional; conditions: RN4220, 18 h
Summary of the method: as §1

[6] = test system: Staphylococcus aureus; experiment: Antibacterial activity against 5 x 10^5 CFU/ml epidemic methicillin-resistant Staphylococcus aureus EMRSA-16 after 18 hrs by MTT assay; format: functional; conditions: EMRSA-16, 18 h
Summary of the method: as §1

C/C1=C\C[C@@]2(C)CC[C@@](O)(C(C)C)[C@@H]2CC/C(C)=C/CC1 gave an MIC [1] of 8 µg/mL (≈ 27.5 µM), an MIC [2] of 16 µg/mL (≈ 55.1 µM) and an MIC [3] of 8 µg/mL (≈ 27.5 µM). The MIC [4] was 16 µg/mL (≈ 55.1 µM), the MIC [5] was 8 µg/mL (≈ 27.5 µM) and the MIC [6] was 8 µg/mL (≈ 27.5 µM).

With C=C(C)[C@H]1CC(=O)[C@]2(C)C[C@@H]3O[C@@]3(C)CC/C=C(\C)CC[C@@H]12 the MIC [1] was greater than 128 µg/mL, the MIC [2] was greater than 128 µg/mL and the MIC [3] was greater than 128 µg/mL. It also gave an MIC [4] greater than 128 µg/mL, an MIC [5] of 128 µg/mL (≈ 423 µM) and an MIC [6] greater than 128 µg/mL.

Molecule C=C(C)[C@H]1CC(=O)[C@]2(C)C/C=C(\C)CC/C=C(\C)CC[C@@H]12 has an MIC [1] greater than 128 µg/mL, an MIC [2] greater than 128 µg/mL and an MIC [3] greater than 128 µg/mL. It also gave an MIC [4] of 128 µg/mL (≈ 447 µM), an MIC [5] greater than 128 µg/mL and an MIC [6] of 16 µg/mL (≈ 55.9 µM).

C/C1=C\CC[C@@H](C)/C=C/[C@@]2(C)CC[C@@H](C(C)(C)O)[C@@H]2CC1 gave an MIC [1] of 64 µg/mL (≈ 220 µM), an MIC [2] of 64 µg/mL (≈ 220 µM) and an MIC [3] of 64 µg/mL (≈ 220 µM). The MIC [4] was 64 µg/mL (≈ 220 µM), the MIC [5] was 64 µg/mL (≈ 220 µM) and the MIC [6] was 16 µg/mL (≈ 55.1 µM).

C=C(C)[C@H]1C[C@H](OC(C)=O)[C@]2(C)C/C=C(\C)CC/C=C(\C)CC[C@@H]12 was tested, and the MIC [1] was greater than 128 µg/mL, the MIC [2] was greater than 128 µg/mL and the MIC [3] was greater than 128 µg/mL. The MIC [4] was greater than 128 µg/mL, the MIC [5] was greater than 128 µg/mL and the MIC [6] was greater than 128 µg/mL.

Work on C=C(C)[C@H]1CC(=O)[C@]2(C)C/C=C(\C)CC[C@@H]3O[C@@]3(C)CC[C@@H]12 yielded an MIC [1] greater than 128 µg/mL, an MIC [2] greater than 128 µg/mL and an MIC [3] greater than 128 µg/mL. The MIC [4] was greater than 128 µg/mL, the MIC [5] was greater than 128 µg/mL and the MIC [6] was greater than 128 µg/mL.

C=C(C)[C@H]1CC(=O)[C@]2(C)C/C=C(/C)CC/C=C(\C)CC[C@@H]12 gave an MIC [1] greater than 128 µg/mL, an MIC [2] greater than 128 µg/mL and an MIC [3] greater than 128 µg/mL. It also gave an MIC [4] greater than 128 µg/mL, an MIC [5] greater than 128 µg/mL and an MIC [6] greater than 128 µg/mL.

Molecule CCn1cc(C(=O)O)c(=O)c2cc(F)c(N3CCNCC3)cc21 [NORFLOXACIN] has an MIC [1] of 0.5 µg/mL (≈ 1.57 µM), an MIC [2] of 8 µg/mL (≈ 25.1 µM) and an MIC [3] of 0.5 µg/mL (≈ 1.57 µM). It also gave an MIC [4] of 32 µg/mL (≈ 100 µM), an MIC [5] of 0.5 µg/mL (≈ 1.57 µM) and an MIC [6] of 128 µg/mL (≈ 401 µM).

Molecule C=C(C)[C@H]1CC[C@]2(C)C/C=C(\C)CC/C=C(\C)CC[C@@H]12 has an MIC [1] of 64 µg/mL (≈ 235 µM), an MIC [2] of 128 µg/mL (≈ 470 µM) and an MIC [3] of 128 µg/mL (≈ 470 µM). The MIC [4] was 128 µg/mL (≈ 470 µM), the MIC [5] was 128 µg/mL (≈ 470 µM) and the MIC [6] was 16 µg/mL (≈ 58.7 µM).

C=C(C)[C@H]1CC[C@]2(C)C[C@@H]3O[C@@]3(C)CC/C=C(\C)CC[C@@H]12 gave an MIC [1] greater than 128 µg/mL, an MIC [2] greater than 128 µg/mL and an MIC [3] greater than 128 µg/mL. The MIC [4] was greater than 128 µg/mL, the MIC [5] was greater than 128 µg/mL and the MIC [6] was 32 µg/mL (≈ 111 µM).

In the case of C=C(C)[C@@H]1CC(=O)[C@]2(C)C/C=C(\C)CC/C=C(\C)CC[C@@H]12, the MIC [1] is reported as greater than 128 µg/mL, the MIC [2] is reported as greater than 128 µg/mL and the MIC [3] is reported as greater than 128 µg/mL. The MIC [4] was greater than 128 µg/mL, the MIC [5] was greater than 128 µg/mL and the MIC [6] was greater than 128 µg/mL.

C=C(C)[C@H]1C[C@H](OC(C)=O)[C@]2(C)C[C@@H]3O[C@@]3(C)CC/C=C(\C)CC[C@@H]12 gave an MIC [1] of 32 µg/mL (≈ 92.3 µM), an MIC [2] of 128 µg/mL (≈ 369 µM) and an MIC [3] of 128 µg/mL (≈ 369 µM). It also gave an MIC [4] of 64 µg/mL (≈ 185 µM), an MIC [5] of 64 µg/mL (≈ 185 µM) and an MIC [6] of 32 µg/mL (≈ 92.3 µM).

C=C(C)[C@H]1CC[C@]2(C)C/C=C(\C)CC[C@@H]3O[C@@]3(C)CC[C@@H]12 gave an MIC [1] greater than 128 µg/mL, an MIC [2] greater than 128 µg/mL and an MIC [3] of 128 µg/mL (≈ 444 µM). The MIC [4] was greater than 128 µg/mL, the MIC [5] was greater than 128 µg/mL and the MIC [6] was 4 µg/mL (≈ 13.9 µM).

Work on CC(=O)O[C@H]1C/C(C)=C/CC[C@@H](C)/C=C/[C@@]2(C)CC[C@@H](C(C)(C)O)[C@H]12 yielded an MIC [1] greater than 128 µg/mL, an MIC [2] greater than 128 µg/mL and an MIC [3] greater than 128 µg/mL. For the same molecule, the MIC [4] was greater than 128 µg/mL, the MIC [5] was greater than 128 µg/mL and the MIC [6] was 64 µg/mL (≈ 184 µM).

For C=C(C)[C@H]1C[C@H](O)[C@]2(C)C/C=C(\C)CC/C=C(\C)CC[C@@H]12, the MIC [1] was 128 µg/mL (≈ 444 µM), the MIC [2] was 64 µg/mL (≈ 222 µM) and the MIC [3] was 64 µg/mL (≈ 222 µM). It also gave an MIC [4] of 32 µg/mL (≈ 111 µM), an MIC [5] of 64 µg/mL (≈ 222 µM) and an MIC [6] of 8 µg/mL (≈ 27.7 µM).

With C=C(C)[C@@H]1CC[C@]2(C)/C=C/[C@H](C)CC/C=C(\C)CC[C@@H]12 the MIC [1] was greater than 128 µg/mL, the MIC [2] was greater than 128 µg/mL and the MIC [3] was greater than 128 µg/mL. It also gave an MIC [4] greater than 128 µg/mL, an MIC [5] greater than 128 µg/mL and an MIC [6] greater than 128 µg/mL.

Work on C=C(C)[C@H]1C[C@@H](O)[C@]2(C)C/C=C(\C)CC/C=C(\C)CC[C@@H]12 yielded an MIC [1] of 4 µg/mL (≈ 13.9 µM), an MIC [2] of 4 µg/mL (≈ 13.9 µM) and an MIC [3] of 2 µg/mL (≈ 6.93 µM). The MIC [4] was 2 µg/mL (≈ 6.93 µM), the MIC [5] was 4 µg/mL (≈ 13.9 µM) and the MIC [6] was 2 µg/mL (≈ 6.93 µM).

C=C(C)[C@H]1CC(=O)[C@]2(C)C/C=C(/C)CC[C@@H]3O[C@@]3(C)CC[C@@H]12 gave an MIC [1] greater than 128 µg/mL, an MIC [2] greater than 128 µg/mL and an MIC [3] greater than 128 µg/mL. The MIC [4] was greater than 128 µg/mL, the MIC [5] was greater than 128 µg/mL and the MIC [6] was greater than 128 µg/mL.

In the case of C/C1=C\C[C@@]2(C)CC[C@H](C(C)(C)O)[C@@H]2CC/C(C)=C/CC1, the MIC [1] is reported as 32 µg/mL (≈ 110 µM), the MIC [2] is reported as 64 µg/mL (≈ 220 µM) and the MIC [3] is reported as 32 µg/mL (≈ 110 µM). The MIC [4] was 32 µg/mL (≈ 110 µM), the MIC [5] was 64 µg/mL (≈ 220 µM) and the MIC [6] was 8 µg/mL (≈ 27.5 µM).
